Measured values as given in ChEMBL document CHEMBL1123277, “Reactive 5'-substituted thymidine derivatives as potential inhibitors of nucleotide biosynthesis” (J Med Chem, 1986).

What was measured:
L1210 [1] = assay: Compound was tested for the cytotoxic concentration that produces 50% inhibition of L1210 cells.; format: functional, cell-based; conditions: Mus musculus, read-out: I50
[2] = Half-life is estimated by TLC; format: ADME
Summary of the method: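 Reactivity toward thiol was measured at pH 7. A 0.25–0.5% solution of compound in MeOH was mixed 1:1 with 1% mercaptoethanol in pH 7 buffer. Loss of alkylating activity was followed by TLC with 4-(4-nitrobenzyl)pyridine spray, and the half-life was estimated from this.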

HEp-2 = assay: Compound was tested for the cytotoxic concentration that produces 50% inhibition of cloning of H.Ep.-2 cells; format: functional, cell-based; conditions: Homo sapiens, read-out: I50
L1210 [3] = assay: Compound was tested for the cytotoxic concentration that produces 50% inhibition of L1210 cells; format: functional, cell-based; conditions: Mus musculus, read-out: I50
P388 = assay: Compound was tested in vivo in […] murine leukemia cells in mice at dose of 200 mg/kg; format: functional; conditions: Mus musculus

| Structure (SMILES) | IC50 (L1210 [1]) | half-life [2] | IC50 (HEp-2) | IC50 (L1210 [3]) | ILS at 200 mg/kg (P388) |
| --- | --- | --- | --- | --- | --- |
| Cc1cn(C2CC(O)C(CN(C)C(=O)CCl)O2)c(=O)[nH]c1=O (stereo not given) | > 120 µM |  |  |  |  |
| Cc1cn(C2CC(O)C(CNC(=O)CCl)O2)c(=O)[nH]c1=O (stereo not given) |  | 3 h | 25 µM | 130 µM | 9% |
